Measured values collected from several papers.
Each line is one published result; the experiments were not run side by side.
Target: Interferon-induced, double-stranded RNA-activated protein kinase (EIF2AK2, Homo sapiens, UniProt P19525)

CC(C)CC(=O)N1CCc2nc(-c3ccc(Br)cc3)nc(N(C)Cc3ccccc3)c2C1
remaining binding (cell-free assay, competition with immobilised ligand; 0.1 µM): 100%

Cc1ccc(C(=O)Nc2ccc(CN3CCN(C)CC3)c(C(F)(F)F)c2)cc1C#Cc1cnc2cccnn12
remaining activity (enzyme activity, inhibitor; 23.5 nM): 100%

Cc1ccc(C(=O)NCc2ccsc2)cc1C#Cc1cn(C(C)C)c2ncnc(N)c12
activity vs control (enzyme activity, inhibitor; 1 µM): 97%

CNc1cc(Oc2cc(C(=O)Nc3cc(N4CCN(C)CC4)cc(C(F)(F)F)c3)ccc2C)ncn1
inhibition (target engagement in cells, inhibitor, chemoproteomics; Huh-7; 1 µM): -13%

Cc1nc(N2CC[C@@H](O)C2)ncc1-c1cc(C(F)(F)F)cc2[nH]ncc12
remaining binding (binding, competition with immobilised ligand; 1 µM): 100%

C[C@H]1CCN(c2nccc(-c3cnn4ncccc34)n2)C1
remaining binding (binding; 1 µM): 100%

c1ccc(CNc2nc(N3CCOc4ccccc43)nc3c2CCCC3)cc1
inhibition (target engagement in cells, inhibitor, chemoproteomics; 20 mM): -5.4%

Cc1ccc(NC(=O)c2ccc(C)c(C(F)(F)F)c2)cc1C#Cc1nn(C2CCC(O)CC2)c2ncnc(N)c12 (centres unmarked)
remaining signal (cell-free assay; 10 µM): 75%

Nc1ncnc2occ(-c3ccc(NC(=O)Nc4cc(C(F)(F)F)ccc4F)cc3)c12
remaining signal (cell-free assay, inhibitor; 20 µM): 54%

Cc1cnc(NC2CCOCC2)nc1-n1cnc(C(=O)NC(CN)c2cc(F)cc(Cl)c2)c1 (centres unmarked)
remaining activity (enzyme activity, inhibitor, radiometric; 1 µM): 39%

Cc1cc(NC(=O)c2cccc3cc(-c4cccc5[nH]nc(N)c45)ccc23)ccc1F
activity vs control (enzyme activity, inhibitor; 0.1 µM): 106%

CC/C(=N\NC(=O)NCc1cccc(O)c1)c1ccc(O)c(C)c1O
inhibition (enzyme activity, inhibitor; 0.1 µM): 8.7%

CC(C)(C)c1nc2c(s1)c1nc(N)ncc1c1ccc(NS(=O)(=O)c3c(F)cccc3F)c(F)c12
remaining activity (enzyme activity, inhibitor, radiometric; 1 µM): 93%

CCCCNc1ncc2c(-c3ccc(F)cc3)nn(C[C@H]3CC[C@H](N)CC3)c2n1
inhibition (target engagement in cells, inhibitor, chemoproteomics; 20 mM): 8.5%

CC(C)(C)c1nc(-c2cccc(NS(=O)(=O)c3c(F)cccc3F)c2F)c(-c2ccnc(N)n2)s1
remaining activity (enzyme activity, inhibitor, radiometric; 1 µM): 95%

N#Cc1ccc(Nc2ccc3[nH]c(=O)[nH]c3c2)c(Cl)c1
remaining binding (cell-free assay, competition with immobilised ligand; 1 µM): 57%

CN1CC(Oc2cnc(C#N)cc2-c2ccn3nc(NC(=O)C4CC4)cc3c2)C1
inhibition (enzyme activity, inhibitor; 1 µM): 14%
